MCL1-BIM inh: MCL1-BIM-BH3 interaction inhibition (human) | AID 2057 | GST-MCL1 / FITC-Bim-BH3 fluorescence polarization | inhibition, % at 10.9 µM | 0.68% of 320,000 active | Q07820;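 active = inhibition above the mean inhibition of all tested compounds plus 3 SD, set per campaign, cut at about 40% in these data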;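 note: 0% = DMSO wells and 100% = unlabeled Bim-BH3 peptide control; higher means more loss of mP so more displacement of Bim peptide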
Target sequence (Q07820 whole entry, looked up): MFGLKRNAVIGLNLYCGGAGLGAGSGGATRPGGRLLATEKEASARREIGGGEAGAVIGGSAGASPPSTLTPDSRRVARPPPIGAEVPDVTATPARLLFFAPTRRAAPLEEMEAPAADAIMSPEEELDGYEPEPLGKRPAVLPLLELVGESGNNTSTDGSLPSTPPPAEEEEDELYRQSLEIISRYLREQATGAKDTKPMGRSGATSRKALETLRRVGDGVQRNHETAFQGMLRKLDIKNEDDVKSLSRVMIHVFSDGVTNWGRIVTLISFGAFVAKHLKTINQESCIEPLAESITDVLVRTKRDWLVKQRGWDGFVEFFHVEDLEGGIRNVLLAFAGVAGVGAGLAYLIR
Mcl1-Bid inh: Mcl-1/Bid interaction inhibition. TR-FRET Mcl-1/Bid-Dy647 peptide binding, 1536-well. inhibition, % at 21.7 µM. 0.97% of 220,000 active. AID 1021;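 active = compounds that cut the binding signal by more than half at the single screening dose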;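 note: His-tagged Mcl-1 with europium anti-His antibody binding Bid BH3 peptide; 0% = Mcl-1 plus peptide wells and 100% = peptide-only wells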
Bim-Mcl-1: human Bim-Mcl-1 interaction inhibition | Q07820 | Bead-based flow cytometry, Bim peptide-Mcl-1 binding | inhibition, % at 10 µM | 0.1% of 190,000 active | AID 1009; in the data active = inhibition above about 40%;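 note: 0% = no compound tracer wells and 100% = peptide blocker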
Mcl1 Noxa PPI: Mcl-1/Noxa interaction inhibition. 1.5% of 220,000 active. AID 1022. Q07820. inhibition, % at 21.7 µM. TR-FRET Mcl-1/Noxa peptide binding, 2 h;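 active = compounds that cut the protein-peptide binding signal by more than 50% relative to plate controls in a single-dose test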;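 note: His-tagged Mcl-1 with rhodamine Noxa BH3 peptide and terbium anti-His antibody; 0% = Mcl-1 plus Noxa peptide wells and 100% = peptide-only wells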
T cell modulator: modulates CD8 T cell binding to vesicles; 0.068% of 330,000 active; response (vesicle binding), % at 7 µM; 2C CD8+ T cell-vesicle binding, flow cytometry; hits give low values; AID 2052;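 active = response, share of CD8 T cells binding vesicles, and their 90th percentile fluorescence all below set limits, cut at about 80% in these data, passing the limit was not always enough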;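 note: values below 100% mean blocked vesicle binding to the CD8+ T cells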
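System: murine 2C transgenic CD8+ T lymphocytes; also added: QL9-loaded Drosophila micro-vesicles; times: binding 1.5 h at 37 °C; measured by: flow cytometry, PE anti-B7-1 (FL2) versus Alexa647 anti-CD8 (FL8), PFA-fixed; control set: Peptide-free naked vesicles (low) and QL9 vesicles with 0.7% DMSO vehicle (high)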
DSG3 Ab inh: inhibitors of pemphigus antibody binding to human desmoglein-3. P32926. DSG3-coupled beads, scFv-anti-DSG3-GFP binding, flow cytometry; hits give low values. binding (percent of control), % at 10 µM. 0.48% of 310,000 active. AID 588358;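 active = binding more than 3 SD below its plate's average and above zero; inconclusive = below that plate limit but binding exactly zero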;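 note: hits lower antibody fragment binding to DSG3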
BCLXL inh confirm: counter-screen for MCL1 inhibitors: confirmation of human Bcl-xL inhibitors | inhibition, % at 10.9 µM | AID 2166 | 54% of 1,700 active | shares compounds with MCL1-BIM inh | GST-Bcl-xL / FITC-Bim BH3 peptide FP binding;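 active = inhibition above a cutoff equal to the mean inhibition of all tested compounds plus 3 SD, cut at about 30% in these data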;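 note: 0% = DMSO wells and 100% = unlabeled Bim BH3 control peptide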
Target sequence (Q07817 whole entry, looked up): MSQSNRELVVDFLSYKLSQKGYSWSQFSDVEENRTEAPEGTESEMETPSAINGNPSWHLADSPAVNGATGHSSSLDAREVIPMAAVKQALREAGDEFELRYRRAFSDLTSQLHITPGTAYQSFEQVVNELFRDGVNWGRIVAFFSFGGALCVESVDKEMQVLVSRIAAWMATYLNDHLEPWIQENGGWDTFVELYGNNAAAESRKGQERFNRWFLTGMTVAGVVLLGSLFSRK
MCL1 inh confirm: MCL1-BIM-BH3 interaction inhibition, confirmation | inhibition, % at 10.9 µM | 61% of 1,700 active | GST-MCL1 / FITC-Bim-BH3 fluorescence polarization | shares compounds with MCL1-BIM inh;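 active = inhibition above the average of all tested compounds plus 3 SD, cut at about 40% in these data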;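 note: 0% = DMSO wells and 100% = unlabeled Bim-BH3 control peptide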
Active calls of the source: *; ! = not active in a repeat. An excerpt weighted towards active compounds, which were near 2.3% of everything screened.

COc1ccc(N2C(=O)NC(=O)/C(=C\c3ccc([N+](=O)[O-])s3)C2=O)cc1 was read as MCL1-BIM inh 41.0*, Mcl1-Bid inh -14.8, Bim-Mcl-1 1.0, Mcl1 Noxa PPI 50.9*, T cell modulator 220.5, DSG3 Ab inh 96.9, BCLXL inh confirm 43.8* and MCL1 inh confirm 54.6*.
For COc1ccccc1-n1c(-c2ccccc2Cl)nc2ccccc2c1=O the results were MCL1-BIM inh -0.6, T cell modulator 173.4 and DSG3 Ab inh inconclusive.
Screening O=c1[nH]c(=O)n(Cc2ccc(F)cc2)c(O)c1C=Nc1ccc(Cl)cc1 returned MCL1-BIM inh -3.1, Mcl1-Bid inh 3.2, Bim-Mcl-1 -2.0, Mcl1 Noxa PPI 21.2, T cell modulator 297.0 and DSG3 Ab inh 77.8.
Screening CN1CCC2(CC1)C(C#N)=C(N)NC(S)=C2C#N returned MCL1-BIM inh 118.3*!, Mcl1-Bid inh -42.4, Bim-Mcl-1 -5.0, Mcl1 Noxa PPI 44.0, T cell modulator 244.8, DSG3 Ab inh 91.8, BCLXL inh confirm 89.9* and MCL1 inh confirm 103.6*.
COc1ccccc1N1C(=O)NC(=O)/C(=C/c2ccc([N+](=O)[O-])s2)C1=O was read as MCL1-BIM inh 25.4, Mcl1-Bid inh -24.9, Mcl1 Noxa PPI 45.4, T cell modulator 264.6 and DSG3 Ab inh 103.7.
`CCOC(=O)C1CCCN(c2ccc([N+](=O)[O-])c3nonc23)C1` (configuration not stated) gave Mcl1-Bid inh -52.1, Bim-Mcl-1 -43.0, Mcl1 Noxa PPI -49.2 and DSG3 Ab inh 427.7.
`Cc1ccc(NC(=O)CSc2nnc([C@@H](N)Cc3c[nH]c4ccccc34)o2)c(C)c1` gave MCL1-BIM inh 10.2, Mcl1-Bid inh -59.3, Bim-Mcl-1 -5.0, Mcl1 Noxa PPI 19.0, T cell modulator 492.0 and DSG3 Ab inh 99.6.
`Nc1cccc(N=Cc2c(O)n(Cc3ccc(F)cc3)c(=O)[nH]c2=O)c1` gave MCL1-BIM inh 83.8*, Mcl1-Bid inh -27.1, Bim-Mcl-1 -2.0, Mcl1 Noxa PPI 9.2, T cell modulator 319.5, DSG3 Ab inh 103.1, BCLXL inh confirm 15.7 and MCL1 inh confirm 1.6.
For O=c1cccc2n1C[C@H]1C[C@@H]2CN2CCCC[C@@H]12 the results were MCL1-BIM inh -7.3, Mcl1-Bid inh 4.8, Mcl1 Noxa PPI -18.7, T cell modulator 91.4 and DSG3 Ab inh 86.7.
`O=C(N/N=C/c1c(O)n(-c2cccc3ccccc23)c(=O)[nH]c1=O)c1ccncc1` gave MCL1-BIM inh -20.8, Mcl1-Bid inh -45.3, Mcl1 Noxa PPI -4.6, T cell modulator 83.5 and DSG3 Ab inh 91.8.
`COC(=O)[C@@]1(C#N)[C@@H]2C=CC(C(C)=O)=CN2[C@@H](C(N)=O)[C@@H]1c1ccc(F)cc1` gave MCL1-BIM inh 81.4*, Mcl1-Bid inh -36.4, Mcl1 Noxa PPI 4.8, T cell modulator 265.9, DSG3 Ab inh 109.0, BCLXL inh confirm 149.0* and MCL1 inh confirm 188.8*.
`CCN1/C(=C\C=C\C2=[N+](CC)c3ccccc3C2(C)C)C(C)(C)c2ccccc21` gave MCL1-BIM inh active, Mcl1-Bid inh -8.8, Bim-Mcl-1 0.0, Mcl1 Noxa PPI inactive, T cell modulator inactive, BCLXL inh confirm active and MCL1 inh confirm active.
`O=c1[nH]c(=O)n(C2CCCCC2)c(O)c1C=Nc1ccc(N2CCOCC2)cc1` gave MCL1-BIM inh 1.9, Mcl1-Bid inh -90.7, Bim-Mcl-1 0.0, Mcl1 Noxa PPI 13.4, T cell modulator 197.3 and DSG3 Ab inh 107.6.
`NCCc1cc(O)c(O)cc1O` gave DSG3 Ab inh 85.1.
Screening O=c1cccc2n1CC1CNCC2C1 (configuration not stated) returned MCL1-BIM inh 5.3 and T cell modulator 605.1.
CC(=O)c1cccc(OCC(=O)N2CCN(CC(=O)Nc3cccc(F)c3)CC2)c1 was read as MCL1-BIM inh 3.1 and T cell modulator 416.3.
For CC1=C(C)CC2(C(=O)NC(=O)NC2=O)C(C)C1 (configuration not stated) the results were DSG3 Ab inh 94.9.
Screening O=C1NC(=O)N(Cc2ccc(F)cc2)C(=O)/C1=C\c1ccc(N2CCCC2)cc1 returned MCL1-BIM inh -98.5, Mcl1-Bid inh -34.5, Mcl1 Noxa PPI 35.2, T cell modulator 434.2 and DSG3 Ab inh 231.8.
`O=c1[nH]c(=O)n(-c2cccc(F)c2)c(O)c1/C=C1\C=Nc2ccccc21` gave MCL1-BIM inh 198.8*, T cell modulator 203.4, DSG3 Ab inh 90.5, BCLXL inh confirm 154.4* and MCL1 inh confirm 177.2*.
Screening O=[N+]([O-])c1cc(S(=O)(=O)c2ccc(O)c([N+](=O)[O-])c2)ccc1O returned MCL1-BIM inh 47.3*, Mcl1-Bid inh -70.0, Bim-Mcl-1 0.0, Mcl1 Noxa PPI 84.9*, T cell modulator 203.5, DSG3 Ab inh 127.0, BCLXL inh confirm 24.0 and MCL1 inh confirm 71.9*.
For COCCCNC(=O)Cn1cc(/C=C2\C(=O)NC(=O)N(c3ccccc3F)C2=O)c2ccccc21 the results were MCL1-BIM inh 100.0*, T cell modulator 150.5, DSG3 Ab inh 94.7, BCLXL inh confirm 117.3* and MCL1 inh confirm 133.3*.
For O=c1[nH]c(=S)n(-c2ccc(Cl)cc2)c(O)c1C=Nc1ccc(N2CCOCC2)cc1 the results were MCL1-BIM inh active, Mcl1-Bid inh -14.8, Bim-Mcl-1 3.0, Mcl1 Noxa PPI -2.4, T cell modulator 367.6, DSG3 Ab inh 114.0, BCLXL inh confirm 185.4* and MCL1 inh confirm active.
Screening NC(Cc1cc(O)c(O)cc1O)C(=O)O (configuration not stated) returned MCL1-BIM inh 95.4*, T cell modulator 329.5, BCLXL inh confirm 54.6* and MCL1 inh confirm 96.1*.
O=C1NC(=S)N(c2ccccc2)C(=O)/C1=C/c1ccco1 was read as MCL1-BIM inh 52.7*, T cell modulator 356.1, DSG3 Ab inh 111.9, BCLXL inh confirm 17.6 and MCL1 inh confirm 24.5.
CC(C)n1c(O)c(C2c3cc(Cl)ccc3Oc3[nH]c(=O)n(C(C)C)c(=O)c32)c(=O)[nH]c1=O (configuration not stated) was read as Mcl1-Bid inh -67.3, Mcl1 Noxa PPI 38.5 and DSG3 Ab inh 98.6.
`O=C1NC(=O)N(Cc2ccc(F)cc2)C(=O)/C1=C\c1ccc([N+](=O)[O-])s1` gave MCL1-BIM inh 40.4*, Mcl1-Bid inh 30.6, Mcl1 Noxa PPI 93.0*, T cell modulator 283.0, DSG3 Ab inh 98.4, BCLXL inh confirm 16.8 and MCL1 inh confirm 43.6*.
For CCOc1cccc(N2C(=O)/C(=C/c3ccco3)C(=O)NC2=S)c1 the results were MCL1-BIM inh -4.8, T cell modulator 219.7 and DSG3 Ab inh 110.6.
For O=[N+]([O-])c1cccc(O)c1 the results were MCL1-BIM inh 0.1, T cell modulator 651.9 and DSG3 Ab inh 101.9.

Screening results deposited in PubChem by several laboratories.
